How the values were obtained:
Assay type in all cases: functional
[1] = system: Mycobacterium tuberculosis; assay: Antitubercular activity against Mycobacterium tuberculosis H37Rv T3 nitroreductase mutant
Method in brief: (§1)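 Broth dilution MIC99 against Mtb H37Rv (ATCC 27294) and its H37Rv mutants under aerobic conditions. Compound stocks were made in DMSO at 20 mM.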

[2] = system: Mycobacterium tuberculosis; assay: Antitubercular activity against Mycobacterium tuberculosis H37Rv 5A1 nitroreductase mutant; method in brief: as §1
[3] = system: Mycobacterium tuberculosis; assay: Antitubercular activity against Mycobacterium tuberculosis H37Rv T2 nitroreductase mutant; method in brief: as §1

Measured: MIC

O=[N+]([O-])c1cn2c(n1)OC[C@@H](OCc1ccc(OC(F)(F)F)cc1)C2 [PRETOMANID]
>100 µM: [1] | [2] | [3]

C[C@H]1Oc2nc([N+](=O)[O-])cn2C[C@@H]1OCc1ccc(OC(F)(F)F)cc1
>100 µM: [1] | [2] | [3]

C[C@@H]1Oc2nc([N+](=O)[O-])cn2C[C@@H]1OCc1ccc(OC(F)(F)F)cc1
>100 µM: [1] | [2] | [3]

— ChEMBL document CHEMBL1141552, “Synthesis and antitubercular activity of 7-(R)- and 7-(S)-methyl-2-nitro-6-(S)-(4-(trifluoromethoxy)benzyloxy)-6,7-dihydro-5H-imidazo[2,1-b][1,3]oxazines, analogues of PA-824” (Bioorg Med Chem Lett, 2008)
